Legend:
[1] = Inhibition of CREB (unknown origin) expressed in HEK293T cells assessed as reduction in CREB-mediated gene tanscription after 5 hrs by luciferase reporter gene assay; type: cell-based; conditions: Homo sapiens, HEK-293T
Procedure, shortened: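 CREB-Renilla luciferase reporter assay in living HEK 293T cells measuring CREB-mediated gene transcription. Highest concentration tested 50 μM. IC50 given as mean ± SD of at least two independent experiments.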

A549 = test: Growth inhibition of human A549 cells after 72 hrs by MTT assay; type: functional, cell-based; conditions: A549, 72 h
Procedure, shortened: (§1)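 Cancer cells exposed to compounds for 72 h; growth measured by MTT assay. GI50 is the concentration giving 50% growth inhibition, highest concentration tested 100 μM. Mean ± SD of at least two independent experiments.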

MDA-MB-231 = test: Growth inhibition of human MDA-MB-231 cells after 72 hrs by MTT assay; type: functional; conditions: MDA-MB-231, 72 h; procedure, shortened: as §1
MDA-MB-468 = test: Growth inhibition of human MDA-MB-468 cells after 72 hrs by MTT assay; type: functional; conditions: MDA-MB-468, 72 h; procedure, shortened: as §1
[2] = Inhibition of CREB (unknown origin) assessed as reduction in KIX-KID interaction after 20 to 24 hrs by renilla luciferase complementation assay; set-up: species or system Homo sapiens
Procedure, shortened: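 In vitro Renilla luciferase complementation assay of KIX–KID interaction, run at 4 °C. Highest concentration tested 50 μM. IC50 given as mean ± SD of at least two independent experiments.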

MCF7 = test: Growth inhibition of human MCF7 cells after 72 hrs by MTT assay; type: functional; conditions: MCF7, 72 h; procedure, shortened: as §1
[3] = Half life in PBS buffer at pH 7.4 at 4 degC by RP-HPLC method; type: ADME
[4] = Aqueous solubility in water; type: physicochemical
[5] = Half life in PBS buffer at pH 6.98 by RP-HPLC method; type: ADME
Procedure, shortened: (§2)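 Compound incubated in PBS at room temperature at pH 7.40, 6.98, 6.48 or 6.01. Aliquots taken at set times were analysed by RP-HPLC, and percent parent remaining was quantified per chromatogram. Data fitted to first-order kinetics to derive t1/2; mean ± SD of two independent experiments.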

HEK-293T = test: Inhibition of CREB in HEK293T cells assessed as reduction in forskolin-induced NR4A2 mRNA expression at 2.5 uM pre-incubated for 1 hrs before forskolin stimulation for 45 mins by RT-PCR method; type: cell-based; conditions: Homo sapiens
Procedure, shortened: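 HEK 293T cells pretreated with compounds for 1 h, then forskolin added for a further 45 min. Endogenous NR4A2 mRNA quantified by qRT-PCR as relative level; significance by Student's t test.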

[6] = Half life in Dulbecco's Modified eagle medium at pH 7.7 containing 10% fetal bovine serum; type: ADME; conditions: cattle, Dulbecco's Modified Eagle medium with 10% fetal bovine serum
Procedure, shortened: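 Compound incubated at 37 °C in DMEM with 10% FBS. At set times an aliquot was mixed with 9 volumes of acetonitrile to precipitate protein, and the supernatant was analysed by RP-HPLC with UV detection at 254 nm against an internal standard.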

[7] = Half life in PBS buffer at pH 7.4 by RP-HPLC method; type: ADME; procedure, shortened: as §2
[8] = Half life in PBS buffer at pH 6.01 by RP-HPLC method; type: ADME; procedure, shortened: as §2
[9] = Half life in PBS buffer at pH 6.48 by RP-HPLC method; type: ADME; procedure, shortened: as §2
[10] = Retention time of the compound by HPLC method; type: physicochemical
[11] = Drug level in PBS buffer treated with 2-(3-(3-Aminopropoxy)-2-naphthamido)-5-chlorophenyl 3-(3-Aminopropoxy)-2-naphthoate dihydrochloride at room temperature assessed as compound formation; type: physicochemical; procedure, shortened: as §2

Structure (SMILES)	IC50 [1]	IC50 (A549)	GI50 (MDA-MB-231)	GI50 (MDA-MB-468)	IC50 [2]	GI50 (MCF7)	half-life [3]	solubility [4]	half-life [5]	fold change (FC) (HEK-293T)	half-life [6]	half-life [7]	half-life [8]	half-life [9]	Retention_time [10]	Drug metabolism [11]
NCCCOc1cc2ccccc2cc1C(=O)Nc1ccc(Cl)cc1O	26200 nM	2730 nM	2190 nM	1200 nM	> 50000 nM	1850 nM	–	–	–	–	–	–	–	–	–	–
Cl.NCCCOc1cc2ccccc2cc1C(=O)Nc1ccc(Cl)cc1OC(=O)c1cc2ccccc2cc1OCCCN	2270 nM	590 nM	1300 nM	330 nM	4400 nM	–	24 h	> 100000 µg/mL	0.628 h	10	< 0.0833 h	0.455 h	7.46 h	1.91 h	–	–
COc1cc2ccccc2cc1C(=O)Nc1ccc(Cl)cc1O	> 50000 nM	> 100000 nM	> 100000 nM	> 100000 nM	> 50000 nM	> 100000 nM	–	–	–	–	–	–	–	–	–	–
O=C(Nc1ccc(Cl)cc1)c1cc2ccccc2cc1O	2290 nM	2900 nM	2350 nM	1460 nM	2900 nM	2810 nM	–	–	–	–	–	–	–	–	–	–
Cl.NCCCOc1cc2ccccc2cc1C(=O)NCCCOc1cc2ccccc2cc1C(=O)Nc1ccc(Cl)cc1O	2220 nM	290 nM	370 nM	220 nM	19700 nM	140 nM	–	120 µg/mL	–	10	–	–	–	–	12.2 min	metabolite_detected
COc1cc2ccccc2cc1C(=O)Nc1ccc(Cl)cc1OC(=O)c1cc2ccccc2cc1OC	1950 nM	8780 nM	23500 nM	8110 nM	170 nM	–	–	< 100 µg/mL	–	–	20 h	–	–	–	–	–
